Assay results: ChEMBL document CHEMBL4049428, “Exploring Derivatives of Quinazoline Alkaloid l-Vasicine as Cap Groups in the Design and Biological Mechanistic Evaluation of Novel Antitumor Histone Deacetylase Inhibitors” (J Med Chem, 2017)
Active and inactive are the calls of the source. The rule behind the calls is not given here.

Columns and labels:
Histone deacetylase 8 = Histone deacetylase 8 (Homo sapiens, UniProt Q9BY41); experiment: Inhibition of HDAC 8 in human HeLa nuclear extract using fluorogenic HDAC class 2A substrate measured after 60 mins by fluorometric analysis
Chain of Histone deacetylase 8 (Q9BY41 whole entry): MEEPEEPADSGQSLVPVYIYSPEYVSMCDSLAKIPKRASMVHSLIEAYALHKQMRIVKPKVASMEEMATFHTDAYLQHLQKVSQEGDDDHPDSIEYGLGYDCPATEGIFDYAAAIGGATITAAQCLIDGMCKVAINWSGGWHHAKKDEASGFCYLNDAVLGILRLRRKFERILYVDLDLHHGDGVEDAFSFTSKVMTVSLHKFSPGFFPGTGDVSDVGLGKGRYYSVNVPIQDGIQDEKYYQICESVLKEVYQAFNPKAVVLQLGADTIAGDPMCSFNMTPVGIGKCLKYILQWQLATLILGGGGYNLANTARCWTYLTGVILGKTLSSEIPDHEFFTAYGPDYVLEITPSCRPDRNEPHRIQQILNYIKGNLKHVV

HL-60 [1] = experiment: Induction of mitochondrial membrane potential loss in human HL60 cells assessed as intact mitochondrial membrane potential at 5 uM measured after 48 hrs by Rh123 dye-based flow cytometric analysis (reference value: 91.3%); assay type: functional
Method in brief: (§1)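 Cells seeded in 6-well plates 2-4 h, then 48 h with compound; Rh-123 1 µM added for the final half hour; cells centrifuged, washed twice in PBS, resuspended in PBS, and Ψm loss quantified by flow cytometry as percentage of cells.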

Histone deacetylase 9 = Histone deacetylase 9 (Homo sapiens, UniProt Q9UKV0); experiment: Inhibition of HDAC 9 in human HeLa nuclear extract using fluorogenic HDAC class 2A substrate measured after 60 mins by fluorometric analysis
Chain of Histone deacetylase 9 (Q9UKV0 whole entry): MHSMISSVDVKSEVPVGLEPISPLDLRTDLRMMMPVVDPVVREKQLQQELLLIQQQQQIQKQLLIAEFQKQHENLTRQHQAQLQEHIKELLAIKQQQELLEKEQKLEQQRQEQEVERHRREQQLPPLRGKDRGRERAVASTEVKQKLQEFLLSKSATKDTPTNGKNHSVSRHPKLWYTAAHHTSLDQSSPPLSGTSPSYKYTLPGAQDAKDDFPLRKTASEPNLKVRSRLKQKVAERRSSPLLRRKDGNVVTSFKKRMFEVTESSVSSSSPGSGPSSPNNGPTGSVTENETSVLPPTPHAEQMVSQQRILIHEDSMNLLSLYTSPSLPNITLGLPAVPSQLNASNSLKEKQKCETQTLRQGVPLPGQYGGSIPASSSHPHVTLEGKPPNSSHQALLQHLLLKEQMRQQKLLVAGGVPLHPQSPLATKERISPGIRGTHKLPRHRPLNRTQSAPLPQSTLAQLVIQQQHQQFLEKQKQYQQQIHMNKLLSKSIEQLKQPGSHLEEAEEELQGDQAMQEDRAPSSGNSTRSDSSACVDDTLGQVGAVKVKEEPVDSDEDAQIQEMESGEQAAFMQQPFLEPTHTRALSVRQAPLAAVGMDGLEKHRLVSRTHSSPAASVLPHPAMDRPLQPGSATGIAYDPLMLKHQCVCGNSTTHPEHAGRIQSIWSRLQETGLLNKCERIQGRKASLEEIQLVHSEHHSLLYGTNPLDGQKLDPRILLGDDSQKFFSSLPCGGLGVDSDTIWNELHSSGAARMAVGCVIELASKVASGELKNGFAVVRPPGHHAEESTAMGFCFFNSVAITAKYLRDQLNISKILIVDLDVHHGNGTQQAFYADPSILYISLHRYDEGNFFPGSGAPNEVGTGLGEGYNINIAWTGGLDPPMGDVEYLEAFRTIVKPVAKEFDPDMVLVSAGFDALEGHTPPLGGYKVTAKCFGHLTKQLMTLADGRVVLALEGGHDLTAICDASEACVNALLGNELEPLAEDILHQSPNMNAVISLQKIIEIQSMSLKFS

HL-60 [2] = experiment: Induction of mitochondrial membrane potential loss in human HL60 cells assessed as intact mitochondrial membrane potential at 0.125 uM measured after 48 hrs by Rh123 dye-based flow cytometric analysis (reference value: 91.3%); assay type: functional; method in brief: as §1
MOLT-4 [3] = experiment: Induction of reactive oxygen species in human MOLT4 cells at 1 uM measured after 48 hrs by H2DCFDA dye-based flow cytometric analysis (reference value: 1.1%); assay type: functional
Homo sapiens = species on record: Homo sapiens; experiment: Inhibition of HDAC in human MOLT4 cells assessed as increase in acetylated H4K5 levels after 48 hrs by Western blot analysis; assay type: cell-based
Method in brief: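 Cells seeded 2-4 h, treated 48 h with graded compound concentrations (SAHA control); histones acid-extracted (HEPES pH 9 buffer, 0.2 N HCl, 1 h on ice), Bradford-normalised, resolved on 18% SDS gels, blotted to PVDF, probed for acetyl-H3K18 and acetyl-H4K5 with H3 and β-actin loading controls; ECL detection.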

HL-60 [4] = experiment: Cytotoxicity against human HL60 cells assessed as growth inhibition after 48 hrs by MTT assay; assay type: functional, cell-based; settings: HL-60, 48 h
HL-60 [5] = experiment: Induction of autophagy in human HL60 cells assessed as intracellular LC-3B distribution at 10 uM after 48 hrs by DAPI dye-based immunofluorescent microscopic analysis; assay type: functional, cell-based
Method in brief: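 After 48 h treatment (SAHA 1.0 µM control), cells put on poly-lysine coverslips, fixed 15 min in 4% paraformaldehyde, permeabilised with 0.1% Triton X-100, blocked in 10% BSA; anti-LC-3B 1:100 for 1 h, Alexa Fluor 488 secondary 1:500 for 1 h, DAPI 1 µg/ml counterstain; imaged with 60X oil objective.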

Histone deacetylase 4 = Histone deacetylase 4 (Homo sapiens, UniProt P56524); experiment: Inhibition of HDAC 4 in human HeLa nuclear extract using fluorogenic HDAC class 2A substrate measured after 60 mins by fluorometric analysis
Chain of Histone deacetylase 4 (P56524 whole entry): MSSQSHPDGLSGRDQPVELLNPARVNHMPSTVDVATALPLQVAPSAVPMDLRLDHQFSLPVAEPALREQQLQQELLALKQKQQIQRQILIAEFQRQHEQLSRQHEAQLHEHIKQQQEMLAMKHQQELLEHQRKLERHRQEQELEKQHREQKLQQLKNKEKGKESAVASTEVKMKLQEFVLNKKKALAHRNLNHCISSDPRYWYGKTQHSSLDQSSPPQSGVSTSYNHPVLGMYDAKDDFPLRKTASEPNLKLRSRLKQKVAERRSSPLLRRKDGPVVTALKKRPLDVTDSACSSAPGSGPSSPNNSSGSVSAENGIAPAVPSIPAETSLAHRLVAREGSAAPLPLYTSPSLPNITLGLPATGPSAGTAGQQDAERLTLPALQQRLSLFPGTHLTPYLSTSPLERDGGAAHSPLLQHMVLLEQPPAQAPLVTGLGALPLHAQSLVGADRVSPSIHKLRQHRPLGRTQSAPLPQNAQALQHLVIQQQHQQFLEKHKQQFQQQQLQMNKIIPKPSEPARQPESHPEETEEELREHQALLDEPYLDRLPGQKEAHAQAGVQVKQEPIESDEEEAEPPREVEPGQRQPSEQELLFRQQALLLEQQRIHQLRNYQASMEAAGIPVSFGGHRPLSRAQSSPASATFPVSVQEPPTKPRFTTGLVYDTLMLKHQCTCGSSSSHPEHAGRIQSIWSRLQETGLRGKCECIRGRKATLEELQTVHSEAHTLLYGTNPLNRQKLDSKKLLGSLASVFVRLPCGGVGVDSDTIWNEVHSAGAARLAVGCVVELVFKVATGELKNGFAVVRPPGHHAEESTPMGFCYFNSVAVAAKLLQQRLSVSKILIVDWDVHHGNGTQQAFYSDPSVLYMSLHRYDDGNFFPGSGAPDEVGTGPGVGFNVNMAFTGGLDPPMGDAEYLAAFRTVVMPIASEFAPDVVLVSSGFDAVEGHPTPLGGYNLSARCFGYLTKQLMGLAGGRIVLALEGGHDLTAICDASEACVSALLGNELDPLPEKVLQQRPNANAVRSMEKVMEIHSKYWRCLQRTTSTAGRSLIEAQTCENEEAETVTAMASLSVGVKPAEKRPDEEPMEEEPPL

HL-60 [6] = experiment: Induction of mitochondrial membrane potential loss in human HL60 cells assessed as intact mitochondrial membrane potential at 10 uM measured after 48 hrs by Rh123 dye-based flow cytometric analysis (reference value: 91.3%); assay type: functional; method in brief: as §1
HL-60 [7] = experiment: Induction of reactive oxygen species in human HL60 cells at 0.125 uM measured after 48 hrs by H2DCFDA dye-based flow cytometric analysis (reference value: 0.4%); assay type: functional
Histone deacetylase 11 = Histone deacetylase 11 (Homo sapiens, UniProt Q96DB2); experiment: Inhibition of HDAC 11 in human HeLa nuclear extract using fluorogenic HDAC class 2A substrate measured after 60 mins by fluorometric analysis
Chain of Histone deacetylase 11 (Q96DB2 whole entry): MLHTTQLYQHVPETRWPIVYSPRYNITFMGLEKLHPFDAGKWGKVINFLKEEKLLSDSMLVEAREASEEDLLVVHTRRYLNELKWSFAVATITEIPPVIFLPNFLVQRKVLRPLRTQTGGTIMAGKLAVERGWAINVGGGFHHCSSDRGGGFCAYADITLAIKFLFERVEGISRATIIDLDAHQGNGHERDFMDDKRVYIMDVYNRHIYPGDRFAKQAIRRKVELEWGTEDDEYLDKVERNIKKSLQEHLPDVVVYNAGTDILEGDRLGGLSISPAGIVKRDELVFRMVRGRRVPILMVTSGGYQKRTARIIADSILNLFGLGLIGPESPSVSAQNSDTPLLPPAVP

HL-60 [8] = experiment: Induction of mitochondrial membrane potential loss in human HL60 cells at 10 uM measured after 48 hrs by Rh123 dye-based flow cytometric analysis (reference value: 5.6%); assay type: functional; method in brief: as §1
MOLT-4 [9] = experiment: Induction of mitochondrial membrane potential loss in human MOLT4 cells at 1 uM measured after 48 hrs by Rh123 dye-based flow cytometric analysis (reference value: 9.6%); assay type: functional; method in brief: as §1
THP-1 = experiment: Antimigratory activity in human THP1 cells at 0.125 uM after 48 hrs by wound healing assay; assay type: functional, cell-based
Method in brief: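 THP-1 cells seeded at high density, attached overnight; monolayer scratched with a pipette tip, debris removed by PBS washes, then test compound added after wounding. Incubated 48 h under standard culture conditions (37°C, 5% CO2); wound images taken at various intervals from time zero.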

Histone deacetylase 5 = Histone deacetylase 5 (Homo sapiens, UniProt Q9UQL6); experiment: Inhibition of HDAC 5 in human HeLa nuclear extract using fluorogenic HDAC class 2A substrate measured after 60 mins by fluorometric analysis
MIA PaCa-2 = experiment: Cytotoxicity against human MIAPaCa2 cells assessed as growth inhibition after 48 hrs by MTT assay; assay type: functional, cell-based; settings: MIA PaCa-2, 48 h
Method in brief: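 MTT assay, 48 h exposure; adherent lines seeded 12 h and suspension lines 4 h before compound. Media: RPMI-1640/10% FCS (THP-1, HL-60, Colo-205, Caco-2, A549), DMEM/10% FCS (A549, MIAPaCa-2, MCF-7). MTT 4 h, formazan dissolved in DMSO, absorbance 570 nm. Mean ± S.D of three experiments in triplicate; SAHA 5 µM reference.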

HL-60 [10] = experiment: Induction of reactive oxygen species in human HL60 cells at 10 uM measured after 48 hrs by H2DCFDA dye-based flow cytometric analysis (reference value: 0.4%); assay type: functional
[11] = target: Polyamine deacetylase HDAC10 (Homo sapiens, UniProt Q969S8); experiment: Inhibition of HDAC 10 in human HeLa nuclear extract measured after 60 mins by fluorometric analysis
Chain of Polyamine deacetylase HDAC10 (Q969S8 whole entry): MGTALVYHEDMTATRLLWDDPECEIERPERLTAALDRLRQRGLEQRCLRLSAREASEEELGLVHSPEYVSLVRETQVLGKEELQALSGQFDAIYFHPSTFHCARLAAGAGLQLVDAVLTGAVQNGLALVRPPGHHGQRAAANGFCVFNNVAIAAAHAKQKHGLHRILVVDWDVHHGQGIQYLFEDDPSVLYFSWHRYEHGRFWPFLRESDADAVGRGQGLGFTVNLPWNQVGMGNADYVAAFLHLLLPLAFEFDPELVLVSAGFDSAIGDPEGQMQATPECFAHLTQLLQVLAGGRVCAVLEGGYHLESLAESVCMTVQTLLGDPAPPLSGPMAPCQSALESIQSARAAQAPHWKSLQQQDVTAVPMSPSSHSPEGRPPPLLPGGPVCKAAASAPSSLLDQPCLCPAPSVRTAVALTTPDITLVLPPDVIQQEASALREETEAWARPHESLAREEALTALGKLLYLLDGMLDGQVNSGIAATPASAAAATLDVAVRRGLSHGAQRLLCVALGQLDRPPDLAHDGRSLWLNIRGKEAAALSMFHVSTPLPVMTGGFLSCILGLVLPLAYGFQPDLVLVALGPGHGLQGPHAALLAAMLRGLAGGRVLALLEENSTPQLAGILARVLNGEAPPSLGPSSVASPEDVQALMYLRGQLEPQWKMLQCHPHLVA

Histone deacetylase 2 = Histone deacetylase 2 (Homo sapiens, UniProt Q92769); experiment: Inhibition of HDAC 2 in human HeLa nuclear extract using HDAC substrate-3 measured after 60 mins by fluorometric analysis
Chain of Histone deacetylase 2 (Q92769 whole entry): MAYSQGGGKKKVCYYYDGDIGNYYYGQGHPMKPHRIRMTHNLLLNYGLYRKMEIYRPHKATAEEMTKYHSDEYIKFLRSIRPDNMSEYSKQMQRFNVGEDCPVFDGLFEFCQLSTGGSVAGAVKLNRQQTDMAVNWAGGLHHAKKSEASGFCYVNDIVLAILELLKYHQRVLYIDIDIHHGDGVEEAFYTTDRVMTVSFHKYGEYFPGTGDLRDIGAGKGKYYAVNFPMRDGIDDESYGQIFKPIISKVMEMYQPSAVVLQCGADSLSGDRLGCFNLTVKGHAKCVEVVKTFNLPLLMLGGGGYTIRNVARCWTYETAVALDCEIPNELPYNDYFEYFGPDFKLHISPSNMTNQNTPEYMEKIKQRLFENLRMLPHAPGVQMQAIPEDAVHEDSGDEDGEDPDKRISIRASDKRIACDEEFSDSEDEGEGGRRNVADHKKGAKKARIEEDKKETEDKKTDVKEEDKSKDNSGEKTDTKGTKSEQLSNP

Mus musculus = experiment: Toxicity in CDF1 mouse assessed as mortality at 50 mg/kg, ip administered for 9 consecutive days measured up to 18 days; assay type: organism-based; settings: in vivo, 432 h
Method in brief: (§2)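 P388 leukemia cells were harvested from 6–7-day-old ascites grown in the peritoneum of female DBA/2 mice. Female CDF1 mice (18–23 g) received 5×10^5 cells i.p. on day 0. Next day they were randomized into groups of 7 and dosed i.p. daily for 9 consecutive days; controls got 0.2 ml normal saline. Mortality was followed to day 18, with median survival time and %T/C calculated.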

Caco-2 = experiment: Cytotoxicity against human Caco2 cells assessed as growth inhibition after 48 hrs by MTT assay; assay type: functional, cell-based; settings: Caco-2, 48 h
Histone deacetylase 3 = Histone deacetylase 3 (Homo sapiens, UniProt O15379); experiment: Inhibition of HDAC 3 in human HeLa nuclear extract using HDAC substrate-3 measured after 60 mins by fluorometric analysis
Chain of Histone deacetylase 3 (O15379 whole entry): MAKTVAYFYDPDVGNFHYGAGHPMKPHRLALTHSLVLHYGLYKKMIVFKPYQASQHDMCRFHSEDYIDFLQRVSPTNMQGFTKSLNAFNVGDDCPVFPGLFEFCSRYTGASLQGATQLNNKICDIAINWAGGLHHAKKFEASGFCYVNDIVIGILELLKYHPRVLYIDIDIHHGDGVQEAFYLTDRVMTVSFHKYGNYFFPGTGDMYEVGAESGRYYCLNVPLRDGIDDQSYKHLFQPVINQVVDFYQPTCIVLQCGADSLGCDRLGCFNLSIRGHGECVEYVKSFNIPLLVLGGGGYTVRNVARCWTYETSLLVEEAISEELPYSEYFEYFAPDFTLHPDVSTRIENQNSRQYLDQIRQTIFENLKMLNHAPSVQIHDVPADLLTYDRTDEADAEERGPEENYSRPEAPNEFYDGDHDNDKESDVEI

P388 = experiment: Antitumor activity against mouse P388 cells implanted in CDF1 mouse assessed as increase in median survival time at 50 mg/kg, ip administered for 9 consecutive days; assay type: functional; method in brief: as §2
MOLT-4 [12] = experiment: Induction of mitochondrial membrane potential loss in human MOLT4 cells assessed as intact mitochondrial membrane potential at 5 uM measured after 48 hrs by Rh123 dye-based flow cytometric analysis (reference value: 90.4%); assay type: functional; method in brief: as §1
MOLT-4 [13] = experiment: Induction of mitochondrial membrane potential loss in human MOLT4 cells assessed as intact mitochondrial membrane potential at 0.125 uM measured after 48 hrs by Rh123 dye-based flow cytometric analysis (reference value: 90.4%); assay type: functional; method in brief: as §1

`O=C(CCCCCCC(=O)Nc1ccccc1CN1CC[C@H](O)C1)NO` gave an IC50 (Histone deacetylase 8) of 211 nM, an Activity (HL-60 [1]) of 82.6% and an IC50 (Histone deacetylase 9) greater than 10000 nM. The Activity (HL-60 [2]) was 89%, the Activity (MOLT-4 [3]) was 1.1% and the inhibition (Homo sapiens) was “Dose-dependent effect”. For the same compound, the IC50 (HL-60 [4]) was 1000 nM, the Activity (HL-60 [5]) was “Active” and the IC50 (Histone deacetylase 4) was 7120 nM. The Activity (HL-60 [6]) was 54.7%, the Activity (HL-60 [7]) was 1% and the IC50 (Histone deacetylase 11) was greater than 10000 nM. For the same compound, the Activity (HL-60 [8]) was 32%, the Activity (MOLT-4 [9]) was 4.9% and the Activity (THP-1) was “Active”. The IC50 (Histone deacetylase 5) was 5390 nM, the IC50 (MIA PaCa-2) was 1000 nM and the Activity (HL-60 [10]) was 0.1%. For the same compound, the IC50 [11] was greater than 10000 nM, the IC50 (Histone deacetylase 2) was 268 nM and the Activity (Mus musculus) was “Non-Toxic”. For the same compound, the IC50 (Caco-2) was 6000 nM, the IC50 (Histone deacetylase 3) was 368 nM and the T/C (P388) was 92.47%. It also gave an Activity (MOLT-4 [12]) of 42.5% and an Activity (MOLT-4 [13]) of 97.6%.
